Consider 1 sequence from ChEMBL document CHEMBL1671711, “Serum and cerebrospinal fluid levels of colistin in pediatric patients” (Antimicrob Agents Chemother, 2010).

Common to all, as to format: ADME, organism-based
What all share (parameters): route intravenous

A short description of data set [1]: Drug level in pediatric patient cerebrospinal fluid with gram-negative bacterial infection assessed as Colistin level at 16 mg/kg/day, iv administered every 8 hrs for 51 days measured after 30 mins by LS/MS/MS analysis. The settings on record: human, in vivo, 0.5 h. In outline:
(§1)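 Children (1 month to 14 years) received CMS in 30 to 50 ml normal saline by 20-min IV infusion every 8 h. CSF was taken from EVD systems alongside blood, after the end of infusion, and stored at −80°C. It was diluted 1:1 with serum, protein-precipitated, and analysed by LC-MS-MS for colistin A plus B against standards in pH 7.4 phosphate-buffered artificial-CSF Ringer with serum. Values are means of two days; course 1 was sampled once.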

For data set [2], the system named is Serum. In words: Drug level in pediatric patient serum with gram-negative bacterial infection at 18 mg/kg/day, iv administered every 8 hrs for 42 days measured after 30 mins by LS/MS/MS analysis. The settings on record: human, in vivo, 0.5 h. In outline: (§2)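 Serum was taken 30 min after the end of the 20-min IV CMS infusion (every 8 h) and stored at −80°C. It underwent acid hydrolysis with 1 M H2SO4 for 15–20 min, neutralisation with 1 M NaOH, and precipitation with acetonitrile containing 0.1% TFA. LC-MS-MS colistin before hydrolysis was subtracted from colistin after hydrolysis to give CMS. Values are means of two days.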

Data set [3] in a line: Drug level in pediatric patient cerebrospinal fluid with gram-negative bacterial infection at 10.4 mg/kg/day, iv administered every 8 hrs for 46 days measured after 30 mins by LS/MS/MS analysis. The conditions noted are these: human, in vivo, 0.5 h. In outline:
(§3)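 CMS was given by 20-min IV infusion in saline every 8 h, and CSF was taken from EVD systems after the end of infusion. The CSF–serum 1:1 mix was treated with 1 M H2SO4 for 15–20 min, then 1 M NaOH, then acetonitrile with 0.1% TFA. CMS was calculated as colistin after hydrolysis minus colistin before hydrolysis, by LC-MS-MS, with CMS controls of 0.25–18.5 μg/ml. Values are means of two days; course 1 was sampled once.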

A short description of data set [4]: Drug level in pediatric patient cerebrospinal fluid with gram-negative bacterial infection assessed as Colistin level at 10.4 mg/kg/day, iv administered every 8 hrs for 46 days measured after 30 mins by LS/MS/MS analysis. The settings on record: human, in vivo, 0.5 h. In outline: as §1
Data set [5] can be described thus: Ratio of drug level in cerebrospinal fluid to Serum of pediatric patient with gram-negative bacterial infection before initiation of 10.4 mg/kg/day, iv administered every 8 hrs for 46 days by LS/MS/MS analysis. The conditions noted are these: human, csf. In outline:
(§4)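 Percentages are the ratio of mean CSF concentration to mean serum concentration from paired samples. Blood was drawn immediately before and 30 min after the 20-min IV CMS infusion (every 8 h); CSF came from EVD systems concurrently. Both were measured by LC-MS-MS, for colistin directly and for CMS after acid hydrolysis. Pairs were repeated on two days.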

The nature of data set [6]: Drug level in pediatric patient cerebrospinal fluid with gram-negative bacterial infection before initiation of 16 mg/kg/day, iv administered every 8 hrs for 51 days by LS/MS/MS analysis. The conditions noted are these: human, in vivo. In outline: (§5)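 Trough sampling: blood was drawn immediately before the 20-min IV CMS infusion (every 8 h), and CSF was taken from EVD systems within 1 h before infusion. Samples were stored at −80°C and analysed by LC-MS-MS for colistin, and for CMS via acid hydrolysis with subtraction. CSF was diluted 1:1 with serum. Values are means of two days.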

Data set [7] is described as follows: Ratio of drug level in cerebrospinal fluid to Serum of pediatric patient with gram-negative bacterial infection assessed as Colistin level at 16 mg/kg/day, iv administered every 8 hrs for 51 days by LS/MS/MS analysis. The conditions noted are these: human, csf. In outline:
as §4

Data set [8] in a line: Drug level in pediatric patient cerebrospinal fluid with gram-negative bacterial infection before initiation of 18 mg/kg/day, iv administered every 8 hrs for 42 days by LS/MS/MS analysis. The conditions noted are these: human, in vivo. In outline: as §5
The nature of data set [9]: Drug level in pediatric patient cerebrospinal fluid with gram-negative bacterial infection assessed as Colistin level at 4.8 mg/kg/day, iv administered every 8 hrs for 7 days measured after 30 mins by LS/MS/MS analysis. The conditions noted are these: human, in vivo, 0.5 h. In outline: as §1
Data set [10] is described as follows: Drug level in pediatric patient cerebrospinal fluid with gram-negative bacterial infection at 16 mg/kg/day, iv administered every 8 hrs for 93 days measured after 30 mins by LS/MS/MS analysis. The conditions noted are these: human, in vivo, 0.5 h. In outline: as §3
Data set [11] in a line: Ratio of drug level in cerebrospinal fluid to Serum of pediatric patient with gram-negative bacterial infection before initiation of 16 mg/kg/day, iv administered every 8 hrs for 51 days by LS/MS/MS analysis. The conditions noted are these: human, csf. In outline:
as §4

The subject of data set [12] is Serum. In words: Drug level in pediatric patient serum with gram-negative bacterial infection assessed as Colistin level at 16 mg/kg/day, iv administered every 8 hrs for 93 days measured after 30 mins by LS/MS/MS analysis. The conditions noted are these: human, in vivo, 0.5 h. In outline:
(§6)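 Blood was drawn 30 min after the end of the 20-min IV CMS infusion, given every 8 h. Serum was separated by centrifugation, stored at −80°C, and assayed by LC-MS-MS for colistin A plus B (interday CV <4.4%, accuracy within ±1.9%). Values are means of two sampling days; course 1 was sampled once.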

Data set [13] has as its system Serum. In words: Drug level in pediatric patient serum with gram-negative bacterial infection at 16 mg/kg/day, iv administered every 8 hrs for 51 days measured after 30 mins by LS/MS/MS analysis. The conditions noted are these: human, in vivo, 0.5 h. In outline:
as §2

The subject of data set [14] is Serum. In words: Drug level in pediatric patient serum with gram-negative bacterial infection before initiation of 4.8 mg/kg/day, iv administered every 8 hrs for 7 days by LS/MS/MS analysis. The settings on record: human, in vivo. In outline: as §5
Data set [15] in a line: Ratio of drug level in cerebrospinal fluid to Serum of pediatric patient with gram-negative bacterial infection at 10.4 mg/kg/day, iv administered every 8 hrs for 46 days by LS/MS/MS analysis. The settings on record: human, csf. In outline:
as §4

The nature of data set [16]: Ratio of drug level in cerebrospinal fluid to Serum of pediatric patient with gram-negative bacterial infection at 18 mg/kg/day, iv administered every 8 hrs for 42 days by LS/MS/MS analysis. The settings on record: human, csf. In outline:
as §4

The nature of data set [17]: Drug level in pediatric patient cerebrospinal fluid with gram-negative bacterial infection assessed as Colistin level at 16 mg/kg/day, iv administered every 8 hrs for 93 days measured after 30 mins by LS/MS/MS analysis. The settings on record: human, in vivo, 0.5 h. In outline:
as §1

A short description of data set [18]: Drug level in pediatric patient cerebrospinal fluid with gram-negative bacterial infection before initiation of 16 mg/kg/day, iv administered every 8 hrs for 93 days by LS/MS/MS analysis. The settings on record: human, in vivo. In outline: as §5
The nature of data set [19]: Ratio of drug level in cerebrospinal fluid to Serum of pediatric patient with gram-negative bacterial infection at 4.8 mg/kg/day, iv administered every 8 hrs for 7 days by LS/MS/MS analysis. The settings on record: human, csf. In outline:
as §4

The nature of data set [20]: Drug level in pediatric patient cerebrospinal fluid with gram-negative bacterial infection before initiation of 4.8 mg/kg/day, iv administered every 8 hrs for 7 days by LS/MS/MS analysis. The settings on record: human, in vivo. In outline: as §5
Data set [21] is described as follows: Drug level in pediatric patient cerebrospinal fluid with gram-negative bacterial infection at 4.8 mg/kg/day, iv administered every 8 hrs for 7 days measured after 30 mins by LS/MS/MS analysis. The settings on record: human, in vivo, 0.5 h. In outline:
as §3

Data set [22] deals with Serum. As to the kind of experiment: Drug level in pediatric patient serum with gram-negative bacterial infection assessed as Colistin level at 10.4 mg/kg/day, iv administered every 8 hrs for 46 days measured after 30 mins by LS/MS/MS analysis. The settings on record: human, in vivo, 0.5 h. In outline: as §6
The subject of data set [23] is Serum. As to the kind of experiment: Drug level in pediatric patient serum with gram-negative bacterial infection at 16 mg/kg/day, iv administered every 8 hrs for 93 days measured after 30 mins by LS/MS/MS analysis. The conditions noted are these: human, in vivo, 0.5 h. In outline: as §2

For COLISTIN, the Drug uptake in [1] stood at 0.11 µg/mL; in [2] it was 7.98 µg/mL; in [3], 0.02 µg/mL; in data set [4], 0.05 µg/mL; in [6] it was 0.09 µg/mL; in data set [8] it was 0.04 µg/mL. For the same sequence, the Drug uptake in data set [9] was determined as 0.06 µg/mL; in [10], 0.26 µg/mL; in data set [12] it was 1.33 µg/mL; in [13], 9.89 µg/mL; in data set [14], 0.28 µg/mL; in [17], 0.46 µg/mL. The Drug uptake in [18] amounted to 0.38 µg/mL; in data set [20] it was 0.06 µg/mL; in data set [21], 0.06 µg/mL; in [22], 1.46 µg/mL; in data set [23], 8.41 µg/mL. The Ratio worked out at 3.1% in [5]; 7.2% in data set [7]; 9.9% in [11]; 0.2% in data set [15]; 0.4% in data set [16]; 2% in data set [19].
